The test deals with Plasmodium yoelii. Nature of the test: NOVARTIS: Antimalarial liver stage activity measured as reduction in Plasmodium yoelii schizont area in HepG2-A16-CD81 cells by immuno-fluorescence, and median schizont size at 10uM compound concentration. Type of test: functional, organism-based. As to conditions: for IC50: Plasmodium yoelii, HepG2-A16-CD81. An outline of the steps: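 Host and parasite nuclei stained with Hoechst 33342, parasites with αPyHSP70 antibody; 25 images per well by high-content imaging; median parasite (schizont) area measured by automated image analysis, ~50 schizonts per experiment, two or more independent experiments.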

The structures appear in SMILES notation.

Broadly, the IC50 is the concentration at which inhibition is half-maximal. A low value points to greater potency. As for `CN(C)c1ccc(-c2n(C)c3ccccc3[n+]2C)cc1.[Cl-]`, the Schizont size was 46.86 um and the IC50 came out at 175 nM.
`Cc1ccc(-c2cn3c([n+]2-c2ccccc2)SCC3)cc1.[Br-]` registered a Schizont size of 62.52 um and an IC50 of 1090 nM.
On to `CCOC(=O)C1=C(C)NC2=C(C(=O)C(C(=O)OCC)C(c3cccc(OC)c3)C2)C1c1cc(OC)c(OC)c(OC)c1` (stereo not drawn), for which the Schizont size was found to be 109.59 um and the midpoint of inhibition, the IC50, lay at 232 nM.
Turning to `Cn1cnnc1SCC(=O)Nc1ccccc1C(F)(F)F`, the Schizont size was determined as 204.16 um and the IC50 was over 10000 nM.
Compound `O=C1C(Nc2ccc(O)cc2)=CC(=NS(=O)(=O)c2cccs2)c2ccccc21` returned a Schizont size of 12.53 um and an IC50 of 85.6 nM.
For `O=C1c2ccccc2-n2c1nc1ccccc1c2=O` [TRYPTANTHRIN], in that order: 89.55 um and 225 nM.
Compound `COc1ccc(C2CC3=NC(C)=C(C(=O)OC(C)C)C(c4ccccc4OC)C3=C(O)C2)cc1OC` (stereo not drawn) gave a Schizont size of 182.03 um and an IC50 of over 10000 nM.
`CCN(CC)CCCC(C)Nc1c2ccc(Cl)cc2nc2ccc(OC)cc12` (stereo not drawn) [QUINACRINE]: the Schizont size is recorded as 26.3 um and the concentration for half-maximal inhibition (IC50) amounted to 166 nM.
Taken in the same sequence, the figures for `CCOC(=O)c1cnc2ccc(C(C)C)cc2c1O` were 31.42 um and 352 nM.
`CCOc1ccc(N2C(N)=NC(N)=NC2(C)C)cc1.Cl` yielded a Schizont size of 35.59 um and an IC50 of 46.8 nM.
For `CCOC(=O)C1=C(C)NC2=C(C(=O)C(C(=O)OCC)C(c3ccc(OC)cc3)C2)C1c1ccc(OC)c(OC)c1` (stereo not drawn), in that order: 86.53 um and 240 nM.
In turn, `CC(=O)Nc1nc(C)c(-c2csc(Nc3ccc(C)cc3)n2)s1` yielded a Schizont size of 104.48 um and an IC50 of 1890 nM.
For `O=C(Nc1ccc(-c2nc3cc(NC(=O)c4cccc([N+](=O)[O-])c4)ccc3[nH]2)cc1)c1cccc([N+](=O)[O-])c1`, in that order: 101.45 um and over 940 nM.
`O=C1Nc2ccccc2C12Nc1ccccc1-c1nc3ccccc3n12` (stereo not drawn) had a Schizont size of 165.43 um and an IC50 of over 10000 nM.
The compound `Clc1ccccc1-c1nc([P+](c2ccccc2)(c2ccccc2)c2ccccc2)c(N2CCOCC2)o1` returned a Schizont size of 20.56 um and a concentration for half-maximal inhibition (IC50) of 95.6 nM.
On to `CCCCN(CC)CCNC(=O)C1c2ccccc2C(=O)N(Cc2ccc(F)cc2)C1c1ccc(OC)cc1` (stereo not drawn), for which the Schizont size is 63.36 um and inhibition was half-maximal at 89.1 nM (IC50).
The compound `Cc1ccc(-c2nn3c(O)c4c(nc3c2C)CCCC4)cc1` displayed a Schizont size of 28.7 um and an IC50 of 11.3 nM.
For `CC(=O)N(C)C1=C(N2CCOCC2)C(=O)c2ccccc2C1=O`, in that order: 38.72 um and 229 nM.
For `CC1(C)C2CCC(C2)C1(C)NC(=S)NN=Cc1ccccn1` (stereo not drawn), in that order: 28.29 um and 17.4 nM.
`CC(=O)N(C1=C(N2CCOCC2)C(=O)c2ccccc2C1=O)c1cccc(Cl)c1` displayed a Schizont size of 43.73 um and a concentration for half-maximal inhibition (IC50) of 744 nM.
`COc1cc(C(=O)N2N=C(c3c(-c4ccccc4)c4cc(Br)ccc4[nH]c3=O)CC2c2cccc([N+](=O)[O-])c2)cc(OC)c1OC` (stereo not drawn) displayed a Schizont size of 29.43 um and an IC50 of 435 nM.
Turning to `CCOC(=O)C1=C(c2ccccc2)N=c2sc(=Cc3cc(C)n(-c4ccc(F)cc4)c3C)c(=O)n2C1c1cccc(OC)c1OC` (stereo not drawn), the Schizont size amounted to 106.25 um and the IC50 turned out to be 2450 nM.
For the compound `CCC(/C=C1\Sc2ccc(OC)cc2N1CCCS(=O)(=O)O)=C\c1sc2ccc(OC)cc2[n+]1CCCS(=O)(=O)O`, the Schizont size is on record as 18.06 um and 11.2 nM corresponded to half-maximal inhibition (IC50).
Take `COc1ccc(C2CC(=O)C3=C(C2)NC(C)=C(C(=O)OC2CCCC2)C3c2cccc(C)c2)cc1OC` (stereo not drawn): the Schizont size is recorded as 66.8 um and the concentration for half-maximal inhibition (IC50) was 779 nM.

These data come from ChEMBL document CHEMBL1789904, “Imaging of Plasmodium liver stages to drive next-generation antimalarial drug discovery” (Science, 2011).
